bovine MsrA act = bovine methionine sulfoxide reductase A activation. activation, % at 10.6 µM. AID 602163. 360,000 compounds, 0.3% hits. purified bovine MsrA, absorbance read-out; in the data active = activation above about 7.5%;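 note: 0% = vehicle and 100% = reference activator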
NadD block = blocks S. aureus nicotinate mononucleotide adenylyltransferase | 360,000 compounds, 0.78% hits | AID 602399 | inhibition, % at 20 µM | purified NadD enzyme, colorimetric absorbance read-out; in the data active = inhibition above about 26%
GalR3 antag = antagonists of human GalR3. O60755. HEK293 GalR3-CNG cAMP membrane potential fluorescence; galR3 body fused to GalR1 C-terminus. inhibition, % at 3 µM. 360,000 compounds, 0.44% hits. AID 651719;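 active = inhibition above the screen-wide average plus 3 SD, cut at about 13% in these data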;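 note: forskolin and galanin both at EC90 stimulate the cells; cAMP rise reported by CNG channel membrane potential dye signal; 0% = forskolin plus galanin with DMSO and 100% = forskolin alone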
Target sequence (O60755 1-299 limits assumed): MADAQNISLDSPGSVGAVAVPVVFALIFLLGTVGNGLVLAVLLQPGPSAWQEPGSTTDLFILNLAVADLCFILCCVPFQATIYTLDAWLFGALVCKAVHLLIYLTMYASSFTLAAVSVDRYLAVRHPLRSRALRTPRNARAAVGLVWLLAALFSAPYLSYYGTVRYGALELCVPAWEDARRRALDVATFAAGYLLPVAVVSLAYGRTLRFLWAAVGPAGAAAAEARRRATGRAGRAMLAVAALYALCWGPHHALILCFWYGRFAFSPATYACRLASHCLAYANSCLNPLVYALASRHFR
MsrA inh = inhibitors of bovine MsrA; purified bovine MsrA, absorbance read-out; inhibition, % at 15.5 µM; 360,000 compounds, 0.75% hits; AID 651718; in the data active = inhibition above about 4.5%;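 note: 0% = vehicle wells with enzyme and 100% = reference inhibitor wells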
NR2E3 ag-1 = activates human photoreceptor nuclear receptor NR2E3; Q9Y5X4; GST-NR2E3/biotin-RetCOR TR-FRET, 1536-well; inhibition of corepressor binding, % at 4.78 µM; 320,000 compounds, 0.12% hits;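 active = percent inhibition above the cutoff of mean plus 3 SD of all tested compounds, set per screening campaign, cut at about 20% in these data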;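 note: 0% = DMSO wells and 100% = biotin wells as full block of FRET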
Target sequence (Q9Y5X4 whole entry, looked up): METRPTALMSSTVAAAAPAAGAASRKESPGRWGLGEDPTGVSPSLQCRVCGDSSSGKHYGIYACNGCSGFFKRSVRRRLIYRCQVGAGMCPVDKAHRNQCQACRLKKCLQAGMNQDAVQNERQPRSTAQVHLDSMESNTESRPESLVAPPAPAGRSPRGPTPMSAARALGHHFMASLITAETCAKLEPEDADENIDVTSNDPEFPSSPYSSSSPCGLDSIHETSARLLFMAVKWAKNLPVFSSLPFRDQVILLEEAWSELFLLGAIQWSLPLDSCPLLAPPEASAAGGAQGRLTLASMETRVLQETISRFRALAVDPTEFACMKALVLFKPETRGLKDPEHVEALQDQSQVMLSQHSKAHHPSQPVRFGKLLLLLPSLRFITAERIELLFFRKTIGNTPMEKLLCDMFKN
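System: GST-tagged NR2E3 plus biotinylated RetCOR corepressor; Buffer or medium: pH 7.5 Tris-based buffer; Probe or stimulus: RetCOR corepressor, biotinylated, 7 nM; Doses: compound at 4.8 µM, single dose; Schedule: 5 h incubation at 4 °C; Technique: time-resolved FRET; Evaluation: percent inhibition of TR-FRET ratio; Replication: one well per compound, singlicate testing.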
NR2E3 ag-2 = agonists of human NR2E3 nuclear receptor; Q9Y5X4; CHO-S Gal4-NCOR/VP16-NR2E3 two-hybrid, luciferase; inhibition of corepressor binding, % at 3.98 µM; 360,000 compounds, 0.35% hits;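 active = inhibition above the mean of all tested compounds plus 3 SD, cut at about 70% in these data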;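 note: 0% = DMSO with NR2E3 transfected cells and 100% = cells lacking NR2E3 construct; higher means lower luciferase signal from less NR2E3 corepressor binding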
GalR3 conf = confirmation of human galanin receptor 3 antagonists. HEK293 GalR3 CNG cAMP biosensor, membrane potential fluorescence; galR3 fused to GalR1 carboxy tail; challenged with forskolin and galanin at EC90. 1,600 compounds, 59% hits. inhibition, % at 3 µM. shares compounds with GalR3 antag. AID 652245;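 active = inhibition above the primary screen's cutoff, the mean inhibition of all screened compounds plus 3 SD, cut at about 13% in these data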;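 note: 0% = forskolin plus galanin and 100% = forskolin alone with DMSO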
CNG parental = parental cell agonism counter-screen for GalR3 antagonists; 1,600 compounds, 10% hits; AID 652268; HEK293-CNG parental cells, cAMP membrane potential fluorescence; normalised: DMSO wells 0%, forskolin wells 100%; shares compounds with GalR3 antag; activation, % at 3 µM; in the data active = activation above about 1.3%
* hit, by the source's call; . = no result shown. Sampled rows, rich in hits. Any-hit rate of the full collection: about 2.5%.

SMILES	bovine MsrA act	NadD block	GalR3 antag	MsrA inh	NR2E3 ag-1	NR2E3 ag-2	GalR3 conf	CNG parental
Cc1ccccc1NC(=O)c1cc(S(=O)(=O)N2CCOCC2)ccc1F	-12.2	2.0	13.7*	-0.3	-1.1	-2.8	1.9	0.1
CC(=O)CNc1ccc(S(=O)(=O)N/N=C/c2ccccc2)cc1	-7.7	-0.8	2.6	0.9	-1.6	0.5	.	.
COCCn1c(CCC(=O)O)ccc1-c1cccs1	-13.5	1.2	-4.0	0.9	1.5	-4.5	.	.
Cc1ccc(S(=O)(=O)N2CCCCC2)cc1NC(=O)C1=NN(c2ccccc2)C(=O)CC1	-7.1	-4.3	1.8	0.5	1.0	9.7	.	.
CC1CN(C(=O)c2cccc(S(=O)(=O)NCc3ccccc3)c2)CC(C)O1 (stereo not given)	-3.0	0.7	-1.5	0.2	2.3	-21.4	.	.
CCOc1cc2c(cc1OC)C(NC(=O)c1ccco1)CC2=O (stereo not given)	-3.1	2.5	16.7*	0.4	2.4	-15.4	-1.2	-0.1
COc1ccc(Nc2nc(Cl)nc(NCCO)n2)cc1	-2.0	1.6	19.6*	0.8	1.8	-2.1	-1.1	0.1
O=C(c1ccc(S(=O)(=O)c2ccc(F)cc2)c([N+](=O)[O-])c1)N1CCCCCC1	-2.5	-3.8	43.9*	-0.4	3.1	-12.2	48.9*	-0.5
CC(=O)Nc1ccc(OCC(O)Cn2c3ccccc3c3ccccc32)c(C)c1 (stereo not given)	-6.4	-7.3	14.5*	0.7	1.0	-32.8	41.4*	-1.6
Cc1cccc(C)c1OCCn1nc(C(=O)O)c2ccccc2c1=O	-5.5	-5.5	16.1*	0.6	6.3	-9.1	24.1*	0.3
Cn1c(CN2CCCCC2)nc2cc(NC(=O)c3cccc(Br)c3)ccc21	-7.9	-2.7	17.6*	-0.8	-0.8	-31.0	38.1*	0.1
CSc1nsc2nc(=O)c(/C=C3\C(C)=Nc4ccccc43)c(N)n12	-3.4	2.3	12.7*	0.9	.	-60.0	2.6	-0.1
CC(=O)c1c(N2CCCCC2)nc(=S)n(-c2ccccc2)c1C	2.2	4.9	.	-0.4	0.5	-57.4	0.3	0.6
O=C(NC1CCCCC1)C(c1ccccc1)n1c(=O)c(-c2ccco2)nc2ccccc21 (stereo not given)	.	.	-1.6	-0.1	.	.	.	.
CCOc1cc(/C=N/NC(=O)C(OC)c2ccccc2)ccc1O (stereo not given)	-9.0	-0.3	-1.6	3.8	-6.5	5.2	.	.
CC1CC(=O)NN=C1c1ccc(N)c([N+](=O)[O-])c1 (stereo not given)	-1.8	-4.2	64.2*	1.0	-1.1	-10.8	73.0*	0.0
CCC(C)c1ccc(OCC(=O)Nc2ccc(CN3CCOCC3)cc2)cc1 (stereo not given)	2.0	-4.8	18.4*	0.1	.	-19.0	8.9	0.2
CC(=O)NN1C(=O)/C(=C2/Sc3ccccc3N2C)SC1=S	-3.6	-1.2	-12.3	-0.2	0.7	-0.6	.	.
O=C(/C=C/c1ccc2c(c1)OCO2)NC1CCCC1	-1.8	7.8	-5.3	0.9	-0.1	-54.6	.	.
Cc1cc(Cl)ccc1OCC(=O)NNC(=O)CCOc1ccccc1	-3.0	1.8	-5.3	-0.1	4.2	-12.2	.	.
CCn1c(C)c(C(C)=O)c(N2CCN(c3ccccc3)CC2)nc1=S	-1.7	12.5	42.0*	0.5	2.4	-2.6	2.6	0.2
O=C(c1cnn2c(C(F)(F)F)cc(-c3ccccc3)nc12)N1CCCCC1c1cccnc1 (stereo not given)	-3.8	-0.7	-3.4	1.6	3.5	0.4	.	.
Cc1ccc(S(=O)(=O)N2CCOCC2)cc1NC(=O)c1cccc(S(=O)(=O)N2CCCC2)c1	-0.7	1.9	.	1.5	-0.5	-15.7	3.2	0.1
CCOc1ncccc1C(=O)OCC(=O)c1ccccc1Br	-3.9	-5.8	15.6*	0.1	2.3	-21.7	-3.2	-0.1
COCCn1c(=NC(=O)c2ccc(S(=O)(=O)N3CCCc4ccccc43)cc2)sc2cc(S(C)(=O)=O)ccc21	-1.3	13.5	3.2	0.8	-0.5	-12.0	.	.
SMILES	bovine MsrA act	NadD block	GalR3 antag	MsrA inh	NR2E3 ag-1	NR2E3 ag-2	GalR3 conf	CNG parental
CCOc1ccc(S(=O)(=O)N2CCN(C(=S)NC3CC3)CC2)cc1	-3.4	-4.5	2.2	-1.3	5.8	-6.5	.	.
O=C(N/N=C/c1ccc(O)cc1)c1[nH]c2ccc(Br)cc2c1-c1ccccc1	-10.0	9.7	1.7	2.0	5.5	42.0	.	.
CC(C)CSc1nnc(N)s1	-2.0	3.3	13.9*	-0.9	-0.9	2.9	5.2	0.2
Cc1ccc(-c2ccc(NC(=O)C3C4C=CC(C4)C3C(=O)O)cc2)o1 (stereo not given)	-17.2	5.7	-0.5	-0.5	-0.3	-65.3	.	.
O=C(c1ccc(S(=O)(=O)Cc2ccccc2F)c([N+](=O)[O-])c1)N1CCCC1	-1.1	-1.0	-1.7	-0.9	2.2	-17.9	.	.
Cc1nc(NC(=O)c2ccco2)sc1C(=O)O	-4.8	-4.5	-5.0	2.8	2.2	-6.3	.	.
CC1C(=O)CC(c2ccc([N+](=O)[O-])cc2)NC1c1ccc([N+](=O)[O-])cc1 (stereo not given)	-1.6	3.1	17.8*	0.7	-1.9	-21.5	17.4*	-0.5
CCOc1cc(/C=N/N=C2/NC(=O)C(CC(=O)O)S2)ccc1OCc1ccc(Cl)cc1Cl (stereo not given)	-1.3	24.6	.	.	3.7	-26.7	.	.
Cc1ccc(C)c(S(=O)(=O)N/N=C/c2ccc(F)cc2)c1	-3.9	2.6	-0.5	-0.2	-1.2	-0.6	.	.
CN(CCC1CCCCO1)C(=O)c1cc(COc2ccc(F)cc2F)on1 (stereo not given)	-11.9	-5.3	-4.4	-0.4	4.0	10.3	.	.
COc1cc(C(=S)N2CCC(C(N)=O)CC2)ccc1O	-4.1	-2.1	-0.5	-2.2	-0.5	-9.7	.	.
O=c1oc2ccccc2c(NCCc2ccccc2)c1[N+](=O)[O-]	-1.4	-3.3	-11.6	1.7	-1.4	-18.0	.	.
CCN(C(=O)CN(C1=NC2CS(=O)(=O)CC2S1)c1ccc(OC)cc1)c1cccc(C)c1 (stereo not given)	-1.1	-4.0	.	2.0	.	-32.4	.	.
CN(C)c1ccc(/C=C/c2cc[n+](C)cc2)cc1	-3.9	6.1	2.5	0.0	10.6	1.2	.	.
O=C(c1ccc([N+](=O)[O-])s1)N1CCN(c2ccccc2)CC1	0.9	8.2	50.1*	1.2	0.6	20.6	-5.2	-0.3
Cc1nc(C)n(CCNS(=O)(=O)c2ccc(C)c(C)c2)n1	-1.6	-4.4	17.6*	1.0	-0.4	-29.2	-4.0	0.2
O=C(NCCS(=O)(=O)NCc1ccccc1)c1ccccc1	-2.4	-0.4	3.9	0.3	-2.0	-0.6	.	.
Cc1cc(C)nc(Nc2cccc(Cl)c2)n1	-6.0	-3.6	-10.2	0.4	.	-26.0	.	.

Screens deposited in PubChem by several laboratories.
